# Measured values taken from ChEMBL document CHEMBL1124161, “4-Hydroxy-3-quinolinecarboxamides with antiarthritic and analgesic activities” (J Med Chem, 1988).
# Active and inactive are the calls of the source. The calls are words filed in the database; no cut-off is given here.
# Columns and labels:
# Rattus norvegicus [1] = assay: Ulcerogenic effect after oral administration (gastric ulcer); type: functional
# In short: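 Groups of eight female rats (120–150 g), fasted 24 h, dosed orally; killed 7 h later and stomachs scored. Ulceration index = (mean ulcer degree × rats with ulcers / number of rats) × 100, ulcers being scores above 0.5. ED100 (index 100, max 300) read graphically.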
# Mus musculus [2] = assay: Analgesic activity against acetic acid induced writhing test in mouse after peroral administration; type: functional
# Rattus norvegicus [3] = assay: Antiinflammatory activity against carrageenan-induced foot edema in rat after peroral administration; type: functional; conditions: po
# In short: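 Groups of eight male Sprague-Dawley rats (150–180 g) dosed orally at the time of subplantar injection of 0.5 mg carrageenin. Paw volume difference measured before and 5 h after injection. Expressed as ED40, estimated graphically or by Litchfield–Wilcoxon probit analysis.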
# Rattus norvegicus [4] = assay: Ulcerogenic effect after oral administration (intestinal ulcer); type: functional
# In short: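 Nonfasted male rats (150–180 g) killed 24 h after oral dosing, and intestinal ulcers scored. Ulceration index = (mean degree × rats with ulcers / rats) × 100. ED100 (index 100) determined graphically.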
# [5] = biological target: T1, Polyunsaturated fatty acid 5-lipoxygenase (Rattus norvegicus, UniProt P12527); assay: Inhibition of 5-lipoxygenase from rat peritoneal neutrophils in vitro
# T1 sequence (P12527 whole entry): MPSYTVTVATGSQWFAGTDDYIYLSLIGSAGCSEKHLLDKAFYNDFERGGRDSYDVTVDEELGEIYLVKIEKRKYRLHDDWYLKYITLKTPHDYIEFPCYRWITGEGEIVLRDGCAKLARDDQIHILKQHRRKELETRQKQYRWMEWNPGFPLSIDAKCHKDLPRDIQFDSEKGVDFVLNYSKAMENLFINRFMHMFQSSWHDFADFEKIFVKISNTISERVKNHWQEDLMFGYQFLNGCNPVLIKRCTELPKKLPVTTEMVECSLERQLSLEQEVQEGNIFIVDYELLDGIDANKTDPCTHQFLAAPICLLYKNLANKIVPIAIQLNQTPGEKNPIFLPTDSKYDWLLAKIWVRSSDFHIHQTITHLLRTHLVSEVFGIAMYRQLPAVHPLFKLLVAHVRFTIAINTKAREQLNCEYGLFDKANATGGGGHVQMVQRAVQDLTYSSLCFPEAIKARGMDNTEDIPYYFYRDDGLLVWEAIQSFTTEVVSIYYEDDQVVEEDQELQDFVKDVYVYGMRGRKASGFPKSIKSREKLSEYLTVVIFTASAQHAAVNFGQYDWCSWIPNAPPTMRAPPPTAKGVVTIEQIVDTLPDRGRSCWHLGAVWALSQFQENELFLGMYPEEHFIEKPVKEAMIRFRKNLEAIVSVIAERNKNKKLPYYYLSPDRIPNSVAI
# Rattus norvegicus [6] = assay: Anti-arthritis activity against adjuvant-induced arthritis in rats after peroral administration; type: functional
# In short: (§1)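 Groups of five male Lewis rats, 40–50 days old, given intraplantar injection in right hind paw of 0.6 mg Mycobacterium butyricum in 0.1 mL Bayol 55. Drug given in food from adjuvant day to day 17. Injected and noninjected hind paw volumes measured day 17 against normal controls. ED50 by least-squares curve fitting or Litchfield–Wilcoxon probit.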
# Rattus norvegicus [7] = species on record: Rattus norvegicus; assay: Antiarthritis activity against adjuvant-induced arthritis in rats; type: functional; in short: as §1
# Cyclooxygenase = biological target: T2, Cyclooxygenase (Bos taurus, UniProt O62664+O62698); assay: Inhibition of bovine Prostaglandin G/H synthase in seminal vesicle microsomes in vitro
# T2 sequence (O62664 whole entry): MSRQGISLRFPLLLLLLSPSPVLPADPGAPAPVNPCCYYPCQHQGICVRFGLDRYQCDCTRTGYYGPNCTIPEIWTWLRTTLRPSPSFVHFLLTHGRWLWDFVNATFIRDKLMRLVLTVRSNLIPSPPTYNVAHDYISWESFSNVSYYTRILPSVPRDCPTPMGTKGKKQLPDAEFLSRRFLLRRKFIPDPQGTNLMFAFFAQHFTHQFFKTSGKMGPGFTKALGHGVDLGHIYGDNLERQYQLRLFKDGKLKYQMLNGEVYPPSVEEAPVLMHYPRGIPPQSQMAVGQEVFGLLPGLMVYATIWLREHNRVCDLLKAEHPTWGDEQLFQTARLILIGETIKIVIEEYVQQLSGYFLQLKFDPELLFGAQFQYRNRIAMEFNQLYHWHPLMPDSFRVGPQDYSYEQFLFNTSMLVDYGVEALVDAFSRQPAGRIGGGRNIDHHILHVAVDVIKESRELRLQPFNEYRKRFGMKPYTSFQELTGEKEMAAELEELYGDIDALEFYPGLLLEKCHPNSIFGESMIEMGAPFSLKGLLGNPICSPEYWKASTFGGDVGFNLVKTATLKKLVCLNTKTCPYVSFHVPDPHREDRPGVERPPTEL
# T2 sequence (O62698 whole entry): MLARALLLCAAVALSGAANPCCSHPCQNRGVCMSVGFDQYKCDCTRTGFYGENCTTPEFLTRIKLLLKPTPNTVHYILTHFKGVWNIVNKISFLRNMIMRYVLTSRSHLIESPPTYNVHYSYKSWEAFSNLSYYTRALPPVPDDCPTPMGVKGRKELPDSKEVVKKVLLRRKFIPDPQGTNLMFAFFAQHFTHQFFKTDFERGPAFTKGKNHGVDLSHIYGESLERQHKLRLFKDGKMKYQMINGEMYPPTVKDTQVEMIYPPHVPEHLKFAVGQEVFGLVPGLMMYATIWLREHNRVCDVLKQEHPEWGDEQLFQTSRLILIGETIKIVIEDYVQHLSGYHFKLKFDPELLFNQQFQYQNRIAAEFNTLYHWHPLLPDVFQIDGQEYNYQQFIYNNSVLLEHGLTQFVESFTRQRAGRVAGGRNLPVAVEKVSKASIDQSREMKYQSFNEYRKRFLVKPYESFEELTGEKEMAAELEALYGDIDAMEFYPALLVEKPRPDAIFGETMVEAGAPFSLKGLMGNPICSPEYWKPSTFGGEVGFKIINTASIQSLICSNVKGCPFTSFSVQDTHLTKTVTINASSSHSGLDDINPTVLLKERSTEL
# Rattus norvegicus [8] = assay: Antiinflammatory activity against carrageenan-induced foot edema in rat after oral administration of 20 mg/kg; IA=Inactive; type: functional, organism-based; design: dose 20 mg/kg
# Mus musculus [9] = assay: Analgesic activity against acetic acid induced writhing test in mouse after peroral administration at 100 mg/kg; IA=Inactive; type: functional, organism-based; design: dose 100 mg/kg
# In short: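 Female mice (20–22 g), groups of 10, fasted 7 h; drug given orally 30 min before intraperitoneal injection of 0.2 mL 1% aqueous acetic acid. Stretching/writhing movements counted from minute 5 to 20 after irritant.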
# Rattus norvegicus [10] = assay: Antiinflammatory activity against carrageenan-induced foot edema in rat after peroral administration at 25 mg/kg; IA=Inactive; type: functional, organism-based; design: dose 25 mg/kg
# [11] = Mus musculus, po, read-out: ED50
# [12] = Rattus norvegicus, po, read-out: ED50
smiles,measurement,setting,value
CN1C(C(=O)Nc2ccccn2)=C(O)c2ccccc2S1(=O)=O [PIROXICAM],ED100,Rattus norvegicus [1],9 mg/kg
same,ED50,Mus musculus [2]; [11],3.3 mg/kg
same,ED40,Rattus norvegicus [3],8 mg/kg
same,ED100,Rattus norvegicus [4],20 mg/kg
same,IC50,[5],> 100 µM
same,ED50,Rattus norvegicus [6]; [12],0.8 mg/kg
CCC(O)c1nc2c(C(F)(F)F)cccc2c(O)c1C(=O)Nc1nccs1 (stereo in doubt; 89),ED100,Rattus norvegicus [1],12 mg/kg
same,ED50,Rattus norvegicus [7],2 mg/kg
same,ED50,Mus musculus [2],3 mg/kg
same,ED40,Rattus norvegicus [3],5 mg/kg
same,IC50,[5],1.1 µM
same,IC50,Cyclooxygenase,0.2 µM
same,ED50,Rattus norvegicus [6],1.6 mg/kg
CCCCc1nc2c(C(F)(F)F)cccc2c(O)c1C(=O)Nc1nccs1,ED50,Mus musculus [2]; [11],50 mg/kg
same,ED50,Rattus norvegicus [8],inactive
CC(C)[C@H](N)c1nc2c(C(F)(F)F)cccc2c(O)c1C(=O)Nc1nccs1,ED50,Mus musculus [2]; [11],> 100 mg/kg
same,ED50,Rattus norvegicus [6]; [12],≥ 5 mg/kg
CC(=O)OC(c1nc2c(C(F)(F)F)cccc2c(O)c1C(=O)Nc1ccccn1)C(C)C (stereo unspecified),ED50,Mus musculus [9],inactive
same,ED50,Rattus norvegicus [6]; [12],≥ 5 mg/kg
CC(C)C(O)c1nc2c(C(F)(F)F)cccc2c(O)c1C(=O)Nc1ccccn1 (stereo unspecified),ED50,Mus musculus [2]; [11],> 50 mg/kg
same,ED50,Rattus norvegicus [6]; [12],5 mg/kg
CCC(=O)OC(CC)c1nc2c(C(F)(F)F)cccc2c(O)c1C(=O)Nc1nccs1 (stereo in doubt; 103),ED50,Mus musculus [2],>50 mg/kg
same,ED50,Rattus norvegicus [6],>5 mg/kg
CCCC(=O)OC(CC)c1nc2c(C(F)(F)F)cccc2c(O)c1C(=O)Nc1nccs1 (stereo unspecified),ED50,Mus musculus [2]; [11],4 mg/kg
same,ED50,Rattus norvegicus [6]; [12],1.3 mg/kg
O=C(Nc1nccs1)c1c(C(Cl)Cl)nc2c(C(F)(F)F)cccc2c1O,ED100,Rattus norvegicus [1],270 mg/kg
same,ED50,Mus musculus [2]; [11],1.1 mg/kg
same,ED40,Rattus norvegicus [3],> 100 mg/kg
same,ED100,Rattus norvegicus [4],>500 mg/kg
same,IC50,[5],2 µM
same,IC50,Cyclooxygenase,1.8 µM
same,ED50,Rattus norvegicus [6]; [12],48 mg/kg
CC(O)c1nc2c(C(F)(F)F)cccc2c(O)c1C(=O)Nc1ccccn1 (stereo unspecified),ED50,Mus musculus [2]; [11],> 50 mg/kg
O=C(Nc1ccccn1)c1cnc2c(C(F)(F)F)cccc2c1O,ED50,Mus musculus [2]; [11],> 50 mg/kg
Cn1ccnc1NC(=O)c1c(C(Cl)Cl)nc2c(C(F)(F)F)cccc2c1O,ED50,Mus musculus [2]; [11],> 25 mg/kg
same,ED50,Rattus norvegicus [10],inactive
O=C(Nc1nccs1)c1c(C(Cl)Cl)nc2c(F)cccc2c1O,ED50,Mus musculus [2]; [11],25 mg/kg
same,ED50,Rattus norvegicus [10],inactive
CC(C)c1nc2c(C(F)(F)F)cccc2c(O)c1C(=O)Nc1nccs1,ED50,Mus musculus [2]; [11],5 mg/kg
CCC(=O)OC(CC)c1nc2c(C(F)(F)F)cccc2c(O)c1C(=O)Nc1ccccn1 (stereo unspecified),ED50,Mus musculus [9],inactive
same,ED50,Rattus norvegicus [6]; [12],> 5 mg/kg
CCCC(O)c1nc2c(C(F)(F)F)cccc2c(O)c1C(=O)Nc1nccs1 (stereo unspecified),ED50,Rattus norvegicus [7],≥ 20 mg/kg
same,ED50,Mus musculus [2]; [11],20 mg/kg
O=C(Nc1ncco1)c1c(C(Cl)Cl)nc2c(C(F)(F)F)cccc2c1O,ED50,Mus musculus [2]; [11],> 25 mg/kg
same,ED50,Rattus norvegicus [10],inactive
O=C(Nc1nccs1)c1c(C(F)(F)F)nc2c(F)cccc2c1O,ED50,Mus musculus [2]; [11],5 mg/kg
O=C(Nc1nccs1)c1cnc2c(Cl)cccc2c1O,ED50,Mus musculus [2]; [11],100 mg/kg
O=C(Nc1nccs1)c1c(C(F)(F)F)nc2ccc(Cl)cc2c1O,ED50,Mus musculus [2]; [11],> 25 mg/kg
O=C(Nc1nccs1)c1c(Cc2ccccc2)nc2c(C(F)(F)F)cccc2c1O,ED50,Mus musculus [2]; [11],40 mg/kg
same,ED50,Rattus norvegicus [8],inactive
O=C(Nc1nccs1)c1c(C(F)(F)F)nc2cc(Cl)ccc2c1O,ED50,Mus musculus [2]; [11],> 25 mg/kg
